Assay results: publication PMC7475184 (Heliyon, 2020)
In brackets after ≈: the same amount, converted by molar mass.

What was measured:
[1] = system: Methicillin-Resistant Staphylococcus aureus (14–2095); test: Antibacterial activity, microdilution method; assay type: cell-based; conditions: for MIC, MRSA: MDR clinical isolate, microdilution; for MIC: Staphylococcus aureus, MRSA, read-out: MIC, MRSA
Method in brief: (§1)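 Drug-resistant clinical isolates from a university hospital, tested by broth microdilution in Mueller Hinton medium. Test compounds at 200, 100, 50, 25, 12.5, 6.25 and 3.12 μg/mL. Levofloxacin positive control at the same concentrations; DMSO (6%–0.09%, v/v) negative control. MIC taken as the lowest concentration inhibiting bacterial growth. Three repeat experiments.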

[2] = system: Linezolid-resistant Staphylococcus epidermidis (14–583); test: Antibacterial activity, microdilution method; assay type: cell-based; conditions: for MIC, LRSE: MDR clinical isolate, microdilution; for MIC: Staphylococcus epidermidis, read-out: MIC, LRSE
Method in brief: as §1

[3] = system: Vancomycin-resistant Enterococcus faecium (10–984); test: Antibacterial activity, microdilution method; assay type: cell-based; conditions: for MIC, VREF: MDR clinical isolate, microdilution; for MIC: Enterococcus faecium, read-out: MIC, VREF
Method in brief: as §1

[4] = system: Carbapenems-resistant Acinetobacter baumannii (12–666); test: Antibacterial activity, microdilution method; assay type: cell-based; conditions: for MIC, CRAB: MDR clinical isolate, microdilution; for MIC: Acinetobacter baumannii, read-out: MIC, CRAB
Method in brief: as §1

[5] = system: Escherichia coli producing extended-spectrum beta-lactamase (14–2081); test: Antibacterial activity, microdilution method; assay type: cell-based; conditions: for MIC, ECPB: MDR clinical isolate, microdilution; for MIC: Escherichia coli, read-out: MIC, ECPB
Method in brief: as §1

[6] = system: P. aeruginosa resistant to carbapenems (13–1391); test: Antibacterial activity, microdilution method; assay type: cell-based, Pseudomonas aeruginosa; conditions: for MIC, PARC: MDR clinical isolate, microdilution; for MIC: Pseudomonas aeruginosa, read-out: MIC, PARC
Method in brief: as §1

[7] = system: carbapenems-resistant Klebsiella pneumoniae NDM-1+ (14–3335); test: Antibacterial activity, microdilution method; assay type: cell-based; conditions: for MIC, KPNDM-1+: MDR clinical isolate, microdilution; for MIC: Klebsiella pneumoniae, read-out: MIC, KPNDM-1+
Method in brief: as §1

[8] = system: Klebsiella pneumoniae producer of ESBL (14–2081); test: Antibacterial activity, microdilution method; assay type: cell-based; conditions: for MIC, KPPB: MDR clinical isolate, microdilution; for MIC: Klebsiella pneumoniae, read-out: MIC, KPPB
Method in brief: as §1

[9] = system: carbapenems-resistant Klebsiella pneumoniae (OXA-48 positive); test: Antibacterial activity, microdilution method; assay type: cell-based; conditions: for MIC, KPRO: MDR clinical isolate, microdilution; for MIC: Klebsiella pneumoniae, read-out: MIC, KPRO
Method in brief: as §1

[10] = system: HepG2 (hepatocellular) cells; test: Cytotoxic activity, Cell Titer 96 proliferation kit; assay type: cell-based, human; conditions: for IC50, HepG2: HepG2 cells; for IC50: Homo sapiens, HepG2, read-out: IC50, HepG2
Method in brief: (§2)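 Cells grown in DMEM with 10% fetal bovine serum and 2 mM glutamine at 37 °C under 5% CO2. Test compounds at 100, 10, 1, 0.1 and 0.01 μg/mL for a dose-response curve. Viability read with a Cell Titer 96 aqueous kit by absorbance at 450 nm. Paclitaxel reference. Triplicates in three independent experiments; IC50 by regression analysis.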

[11] = system: Hep3B (hepatocellular) cells; test: as above; assay type: cell-based, human; conditions: for IC50, Hep3B: Hep3B cells; for IC50: Homo sapiens, Hep3B, read-out: IC50, Hep3B
Method in brief: as §2

[12] = system: HeLa (cervical) cells; test: as above; assay type: cell-based, human; conditions: for IC50, Hela: HeLa cells; for IC50: Homo sapiens, HeLa, read-out: IC50, Hela
Method in brief: as §2

[13] = system: PC3 (prostate) cells; test: Cytotoxic activity, Cell Titer 96 proliferation kit; assay type: cell-based, human; conditions: for IC50, PC3: PC3 cells; for IC50: Homo sapiens, PC-3, read-out: IC50, PC3
Method in brief: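 PC3 cells kept in RPMI-1640 at 37 °C under 5% CO2. Dose-response over 100, 10, 1, 0.1 and 0.01 μg/mL test compound. Viability measured with a Cell Titer 96 aqueous kit by absorbance at 450 nm. Paclitaxel reference. Triplicates in three independent experiments; IC50 derived by regression analysis.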

[14] = system: A549 (lung) cells; test: Cytotoxic activity, Cell Titer 96 proliferation kit; assay type: cell-based, human; conditions: for IC50, A549: A549 cells; for IC50: Homo sapiens, A549, read-out: IC50, A549
Method in brief: as §2

[15] = system: immortalized human hepatocytes (IHH); assay type: cell-based; conditions: for IC50, IHH: non-cancerous control cells IHH; for IC50: Homo sapiens, Hepatocyte, read-out: IC50, IHH
Method in brief: as §2

[16] = system: MCF7 (breast) cells; test: Cytotoxic activity, Cell Titer 96 proliferation kit; assay type: cell-based, human
Method in brief: as §2

[17] = system: hepatocellular carcinoma lines; test: Selectivity Index on hepatocellular carcinoma lines versus IHH; assay type: cell-based, human; conditions: HepG2 and Hep3B versus IHH
[18] = system: P. aeruginosa; conditions: Vernonia auriculifera screening; ref Kiplimo et al., 2011; cited from earlier work

## CCCCCCCCCCCCCCCCCCCCCCCC(=O)OCC(COC(C)=O)OC(C)=O (stereo not drawn) [2Ac, 3-(tetracosanoyloxy) propane-1,2-diyl diacetate]
[1]
  MIC, MRSA: >200 µg/mL
[2]
  MIC, LRSE: 200 µg/mL
[3]
  MIC, VREF: 200 µg/mL
[4]
  MIC, CRAB: 100 µg/mL
[5]
  MIC, ECPB: >200 µg/mL
[6]
  MIC, PARC: 200 µg/mL
[7]
  MIC, KPNDM-1+: 200 µg/mL
[8]
  MIC, KPPB: >200 µg/mL
[9]
  MIC, KPRO: >200 µg/mL

## CC[C@H](CC[C@@H](C)[C@H]1CC[C@H]2[C@@H]3CC=C4C[C@@H](O[C@@H]5O[C@H](COC(C)=O)[C@@H](OC(C)=O)[C@H](OC(C)=O)[C@H]5OC(C)=O)CC[C@]4(C)[C@H]3CC[C@]12C)C(C)C [3Ac, β-sitosteryl β-D-tetraacetyl glucopyranoside]
[1]
  MIC, MRSA: >200 µg/mL
[2]
  MIC, LRSE: >200 µg/mL
[3]
  MIC, VREF: 200 µg/mL (≈ 268 µM)
[4]
  MIC, CRAB: 200 µg/mL (≈ 268 µM)
[5]
  MIC, ECPB: >200 µg/mL
[6]
  MIC, PARC: 200 µg/mL (≈ 268 µM)
[7]
  MIC, KPNDM-1+: >200 µg/mL
[8]
  MIC, KPPB: >200 µg/mL
[9]
  MIC, KPRO: 200 µg/mL (≈ 268 µM)
[10]
  IC50, HepG2: 50 ± 3 µg/mL (≈ 67.1 µM)
[11]
  IC50, Hep3B: 49 ± 4 µg/mL (≈ 65.8 µM)
[12]
  IC50, Hela: 63 ± 7 µg/mL (≈ 84.6 µM)
[13]
  IC50, PC3: 43 ± 4 µg/mL (≈ 57.7 µM)
[14]
  IC50, A549: 87 ± 8 µg/mL (≈ 117 µM)
[15]
  IC50, IHH: 78 ± 7 µg/mL (≈ 105 µM)

## CC(=O)OC[C@H]1O[C@@H](O[C@H]2CC[C@]3(C)[C@H]4CC=C5[C@@H]6[C@@H](C)[C@H](C)CC[C@]6(C)CC[C@@]5(C)[C@]4(C)CC[C@H]3C2(C)C)[C@H](OC(C)=O)[C@@H](OC(C)=O)[C@@H]1OC(C)=O [4Ac, α-amyrin tetraacetyl 3-O-β-D-glucopyranoside]
[10]
  IC50, HepG2: >100 µg/mL
[11]
  IC50, Hep3B: >100 µg/mL
[12]
  IC50, Hela: >100 µg/mL
[13]
  IC50, PC3: >100 µg/mL
[16]
  IC50, MCF7: >100 µg/mL
[14]
  IC50, A549: >100 µg/mL
[15]
  IC50, IHH: >100 µg/mL

## CC(=O)O[C@H]1C(=O)[C@@]2(C)[C@H]([C@H](OC(=O)c3ccccc3)[C@]3(O)C[C@H](OC(=O)[C@H](O)[C@@H](NC(=O)c4ccccc4)c4ccccc4)C(C)=C1C3(C)C)[C@]1(OC(C)=O)CO[C@@H]1C[C@@H]2O [Paclitaxel, reference compound]
[10]
  IC50: 0.064 µg/mL (≈ 0.0749 µM)
[11]
  IC50: 0.033 µg/mL (≈ 0.0386 µM)
[12]
  IC50: 0.00478 µg/mL (≈ 0.0056 µM)
[13]
  IC50: 0.0102 µg/mL (≈ 0.0119 µM)
[14]
  IC50: 0.00512 µg/mL (≈ 0.006 µM)
[15]
  IC50: 0.0794 µg/mL (≈ 0.093 µM)

## CCCCCCCCCCCCCCCCCCCCCCCC(=O)OCC(O)CO (stereo not drawn) [compound 2, 2,3-dihydroxypropyl tetracosanoate]
[1]
  MIC: > 200 µg/mL
[2]
  MIC: 200 µg/mL (≈ 452 µM)
[3]
  MIC: 200 µg/mL (≈ 452 µM)
[4]
  MIC: 200 µg/mL (≈ 452 µM)
[5]
  MIC: > 200 µg/mL
[6]
  MIC: 200 µg/mL (≈ 452 µM)
[7]
  MIC: 200 µg/mL (≈ 452 µM)
[8]
  MIC: > 200 µg/mL
[9]
  MIC: 200 µg/mL (≈ 452 µM)
[10]
  IC50: 75 ± 6 µg/mL (≈ 169 µM)
[11]
  IC50: 73 ± 7 µg/mL (≈ 165 µM)
[12]
  IC50: 82 ± 8 µg/mL (≈ 185 µM)
[13]
  IC50: 75 ± 5 µg/mL (≈ 169 µM)
[14]
  IC50: > 100 µg/mL
[15]
  IC50: 100 µg/mL (≈ 226 µM)
[17]
  Selectivity Index (SI) on hepatocellular carcinoma lines: greater than 1

## C[C@H]1COc2c(N3CCN(C)CC3)c(F)cc3c(=O)c(C(=O)O)cn1c23 [levofloxacin, reference compound]
[1]
  MIC: 12.5 µg/mL (≈ 34.6 µM)
[2]
  MIC: 6.25 µg/mL (≈ 17.3 µM)
[3]
  MIC: 12.5 µg/mL (≈ 34.6 µM)
[4]
  MIC: 12.5 µg/mL (≈ 34.6 µM)
[5]
  MIC: 12.5 µg/mL (≈ 34.6 µM)
[6]
  MIC: 12.5 µg/mL (≈ 34.6 µM)
[7]
  MIC: > 50 µg/mL
[8]
  MIC: > 50 µg/mL
[9]
  MIC: > 50 µg/mL

## C[C@H]1[C@H](C)CC[C@]2(C)CC[C@]3(C)C(=CC[C@@H]4[C@@]5(C)CC[C@H](O)C(C)(C)[C@@H]5CC[C@]43C)[C@H]12 [α-amyrin]
[18]
  MIC, P. aeruginosa: 1000 µg/mL (≈ 2340 µM)
